Assay [1] concerns HepG2. In words: Cytotoxicity against human HepG2 cells assessed as inhibition of cell proliferation after 72 hrs by MTT assay. In kind it is functional, cell-based. As to conditions: HepG2, 72 h. An outline of the steps:
(§1)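 Cells, 5×10^3 per well, exposed in triplicate at 37 °C; DMSO-only wells as controls (0.1% v/v DMSO in all cell work). After 68 h, MTT (5 mg/mL stock) was added for a further 4 h. Overnight solubilisation at 37 °C in 10% SDS/5% isobutanol/0.1% HCl, then A570 read.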

In assay [2] the test system is HeLa. In words: Cytotoxicity against human HeLa cells assessed as inhibition of cell proliferation after 72 hrs by MTT assay. In kind it is functional, cell-based. An outline of the steps:
as §1
In general terms: Formazan colour is commonly taken as a measure of viable cells.

Assay [3] deals with A549. In words: Cytotoxicity against human A549 cells assessed as inhibition of cell proliferation after 72 hrs by MTT assay. In kind it is functional, cell-based. The conditions noted are these: A549, 72 h. An outline of the steps:
as §1

Assay [4] in a line: Cytotoxicity against human […] cells assessed as inhibition of cell proliferation after 72 hrs by MTT assay. In kind it is functional, cell-based. An outline of the steps:
as §1

For assay [5], the target named is Thioredoxin reductase 1 (Rattus norvegicus) (UniProt O89049). In words: In vitro inhibition of NADPH-reduced TrxR (unknown origin) after 2 hrs incubation by microplate reader.
Sequence of Thioredoxin reductase 1 (Rattus norvegicus) (O89049 whole entry, looked up): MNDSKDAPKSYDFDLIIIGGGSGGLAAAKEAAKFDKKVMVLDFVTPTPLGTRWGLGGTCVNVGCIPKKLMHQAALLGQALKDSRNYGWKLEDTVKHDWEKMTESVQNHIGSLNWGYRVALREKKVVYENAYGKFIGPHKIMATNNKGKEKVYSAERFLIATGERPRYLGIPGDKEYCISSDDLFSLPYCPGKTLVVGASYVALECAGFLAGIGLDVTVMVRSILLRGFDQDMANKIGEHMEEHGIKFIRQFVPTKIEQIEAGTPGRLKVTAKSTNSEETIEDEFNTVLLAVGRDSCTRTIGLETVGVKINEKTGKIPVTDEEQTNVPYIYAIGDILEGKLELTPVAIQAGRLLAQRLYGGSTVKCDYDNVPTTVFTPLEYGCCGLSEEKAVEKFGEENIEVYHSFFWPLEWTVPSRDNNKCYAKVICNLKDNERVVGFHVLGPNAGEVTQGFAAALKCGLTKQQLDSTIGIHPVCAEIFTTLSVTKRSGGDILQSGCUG
The nature of assay [6]: Cytotoxicity against human HL60 cells assessed as inhibition of cell proliferation after 72 hrs by MTT assay. In kind it is functional, cell-based. The conditions noted are these: HL-60, 72 h. Put shortly: as §1
The target in assay [7] is T1, Thioredoxin reductase (Homo sapiens, UniProt Q16881+Q9NNW7+Q86VQ6). In words: Inhibition of TrxR in human HeLa cells by Trx-mediated insulin reduction assay.
The target of assay [8] is T1, Thioredoxin reductase. The experiment in a line: Inhibition of TrxR in human HeLa cells after 48 hrs by TRFS-green based fluorescence microscopy. In kind it is cell-based. Put shortly: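 Live HeLa cells exposed to compound for 44 h, then to TRFS-green (10 μM) for a further 4 h. Green fluorescence, which tracks cellular TrxR activity, imaged alongside phase contrast.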

Assay [9] in a line: In vitro inhibition of TrxR U498C mutant (unknown origin) up to 40 uM after 2 hrs incubation by microplate reader.
Assay [10] concerns the target T1, Thioredoxin reductase. The experiment in a line: Inhibition of TrxR in human HeLa cells after 48 hrs by end point reduction assay. In kind it is cell-based. An outline of the steps: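 HeLa cells treated 48 h, lysed in RIPA buffer and protein measured by Bradford. Lysate (20 μg) incubated 30 min at 37 °C with 0.3 mM insulin, 660 μM NADPH and 15 μM E. coli Trx (pH 7.6). Stopped with DTNB in 6 M guanidine-HCl; A412 minus Trx-free blank, as % of DMSO control.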

Activity calls are given as the source filed them. No cut-off for these calls is given here. Where only a bound is given, the exact number is not on record here.

`COc1cc(OC)c(C(=O)/C=C/c2ccc(OC)c(OC)c2OC)c(OC)c1`: the IC50 – broadly, the concentration at which inhibition is half-maximal – in [1] was greater than 50 µM; in [2], greater than 50 µM; in [3] it was 44.3 µM.

`COc1cc(O)c(CC=C(C)C)c(O)c1C(=O)/C=C/c1ccc(C(F)(F)F)cc1`: the IC50 in [1] stood at 6.5 µM; in [2], 6.8 µM; in [3], 11.1 µM; in assay [4], 10.7 µM; in assay [6], 5.3 µM. Besides, in assay [5], the inhibition entry is “Active”.

As for `COc1ccc(/C=C/C(=O)c2c(OC)cc(O)c(CC=C(C)C)c2O)c(OC)c1OC`, the IC50 in assay [1] is 14.8 µM; in [2], greater than 50 µM; in assay [3], 18 µM.

As for `COc1cc(O)c(CC=C(C)C)c(O)c1C(=O)/C=C/c1ccc(O)c(O)c1`, the concentration for half-maximal inhibition (IC50) turned out to be 15.2 µM in assay [1], 38.1 µM in assay [2] and 16.1 µM in [3].

Take `COc1cc(O)cc(O)c1C(=O)/C=C/c1cccc([N+](=O)[O-])c1`: the IC50 in [1] worked out at 16.3 µM; in assay [2] it was 15.5 µM; in assay [3], 36.8 µM; in assay [4], 20.1 µM; in assay [6] it was 5.9 µM. Further, the inhibition result in assay [5] was “Active”.

Turning to `COc1ccc(/C=C/C(=O)c2c(O)cc(O)cc2OC)cc1`, the half-inhibitory concentration (IC50) was 18.1 µM in assay [1], 47.7 µM in assay [2] and greater than 50 µM in [3].

As for `COc1ccccc1/C=C/C(=O)c1c(O)cc(O)cc1OC`, the IC50 in assay [1] is 15.3 µM; in assay [2], 43.6 µM; in assay [3] it was 47.7 µM.

On to `COc1cc(OC)c(C(=O)/C=C/c2ccc(O)c(O)c2)c(OC)c1`, for which the IC50 was 27.5 µM in assay [1], 15.8 µM in assay [2] and 8.2 µM in assay [3].

For the compound `COc1cc(/C=C/C(=O)c2c(OC)cc(O)c(CC=C(C)C)c2O)ccc1O`, the results for the IC50 in assay [1], in assay [2] and in [3] were 21.7 µM, 33.8 µM and 11.8 µM, respectively.

Turning to `COc1cc(OC)c(C(=O)/C=C/c2ccc(OC)c(OC)c2)c(OC)c1`, the IC50 in [1] was 11.6 µM; in assay [2] it was 18.1 µM; in assay [3], 39.1 µM.

Take `COc1cc(OC)c(OC)cc1/C=C/C(=O)c1c(OC)cc(O)c(CC=C(C)C)c1O`: the IC50 in assay [1] was greater than 50 µM; in assay [2], greater than 50 µM; in assay [3] it was 14.4 µM.

Take `COc1cc(OC)c(C(=O)/C=C/c2ccc(C(F)(F)F)cc2)c(OC)c1`: the IC50 in [1] came out at 9.7 µM; in [2] it was 5.1 µM; in assay [3], 14.2 µM; in assay [4] it was 15.7 µM; in [6], 6.5 µM. In assay [5], the inhibition result was “Active”.

`COc1ccccc1/C=C/C(=O)c1c(OC)cc(O)c(CC=C(C)C)c1O`: the IC50 in [1] turned out to be 14.6 µM; in assay [2], 19.7 µM; in assay [3], 12.5 µM.

Take `COc1cc(O)cc(O)c1C(=O)/C=C/c1ccc(C(F)(F)F)cc1`: the IC50 in [1] was found to be 14.1 µM; in assay [2], 9.5 µM; in [3], 15.4 µM.

Turning to `COc1cc(O)cc(O)c1C(=O)/C=C/c1ccc(Cl)cc1`, the IC50 in assay [1] came out at 12.2 µM; in assay [2], 17 µM; in assay [3], 18.2 µM.

`COc1cc(/C=C/C(=O)c2c(O)cc(O)cc2OC)cc(OC)c1OC`: the values for the IC50 in assay [1], in assay [2] and in assay [3] were 20.4 µM, 18.9 µM and 28.4 µM, respectively.

For `COc1cc(OC)c(C(=O)/C=C/c2cccc([N+](=O)[O-])c2)c(OC)c1`, the IC50 was 12.8 µM in [5] and 3.5 µM in [7]. The inhibition result in [8] and in assay [10] was “Dose-dependent effect” throughout. Further, the inhibition entry in [9] is “inactive”.

As for `COc1ccc(/C=C/C(=O)c2c(OC)cc(O)c(CC=C(C)C)c2O)cc1OC`, the IC50 in [1] is 13.8 µM; in assay [2], 27.7 µM; in assay [3], 15.7 µM.

With `COc1cc(OC)c(C(=O)/C=C/c2ccc(N)cc2)c(OC)c1`, the IC50 in [1] is 45.2 µM; in [2], greater than 50 µM; in [3] it was greater than 50 µM.

As for `COc1cc(OC)c(C(=O)/C=C/c2ccc(Cl)cc2)c(OC)c1`, in assay [5], the inhibition entry is “Active”.

With `COc1cc(/C=C/C(=O)c2c(O)cc(O)cc2OC)ccc1O`, the IC50 in assay [1], in assay [2] and in assay [3] was greater than 50 µM throughout.

`COc1cc(OC)c(C(=O)/C=C/c2ccccc2OC)c(OC)c1`: the values for the IC50 in assay [1], in assay [2] and in assay [3] were 16.3 µM, 19.6 µM and 19.8 µM, respectively.

For the compound `COc1cc(OC)c(C(=O)/C=C/c2ccc(O)c(OC)c2)c(OC)c1`, the IC50 in [1] came to 17 µM; in assay [2], 44.9 µM; in assay [3] it was 43.8 µM.

Take `COc1cc(O)cc(O)c1C(=O)/C=C/c1ccc(C)cc1`: the IC50 in assay [1], in assay [2] and in [3] was greater than 50 µM throughout.

Turning to `COc1cc(OC)c(C(=O)/C=C/c2ccc(O)cc2)c(OC)c1`, the values for the half-inhibitory concentration (IC50) in assay [1], in assay [2] and in assay [3] were 37 µM, 40.6 µM and 49.4 µM, respectively.

With `COc1cc(O)cc(O)c1C(=O)/C=C/c1ccc(O)cc1` [HELICHRYSETIN], the IC50 is 40.2 µM in assay [1], 48.1 µM in [2] and greater than 50 µM in assay [3].

With `COc1cc(O)c(CC=C(C)C)c(O)c1C(=O)/C=C/c1ccc([N+](=O)[O-])cc1`, the IC50 was 12.4 µM in assay [1], 29.7 µM in [2] and 31.2 µM in assay [3].

Take `COc1ccc(/C=C/C(=O)c2c(O)cc(O)cc2OC)cc1OC`: the IC50 in [1] is 18.5 µM; in [2], 49.5 µM; in assay [3], greater than 50 µM.

`COc1cc(/C=C/C(=O)c2c(OC)cc(O)c(CC=C(C)C)c2O)cc(OC)c1OC`: the IC50 in [1], in assay [2] and in assay [3] was greater than 50 µM each time.

`COc1cc(O)cc(O)c1C(=O)/C=C/c1ccc([N+](=O)[O-])cc1`: the IC50 in assay [1] was 41 µM; in assay [2], greater than 50 µM; in [3] it was greater than 50 µM.

Take `COc1cc(O)c(CC=C(C)C)c(O)c1C(=O)/C=C/c1cccc([N+](=O)[O-])c1`: the IC50 was 16.6 µM in assay [1], 16.5 µM in [2] and 15 µM in [3].

Turning to `COc1cc(O)c(CC=C(C)C)c(O)c1C(=O)/C=C/c1ccc(Cl)cc1`, the IC50 turned out to be 10.1 µM in [1], 16.5 µM in assay [2] and 11.8 µM in assay [3].

As to `COc1cc(OC)c(C(=O)/C=C/c2cc(OC)c(OC)cc2OC)c(OC)c1`, the IC50 turned out to be 23.8 µM in assay [1], 40.5 µM in [2] and 45.1 µM in [3].

Consider `COc1cc(O)c(CC=C(C)C)c(O)c1C(=O)/C=C/c1ccc(O)cc1` [XANTHOHUMOL], for which the IC50 in assay [1] is 35 µM; in assay [2], 40.4 µM; in [3] it was 30.5 µM; in assay [7] it was greater than 40 µM.

With `COc1cc(OC)c(C(=O)/C=C/c2cc(OC)c(OC)c(OC)c2)c(OC)c1`, the IC50 in [1] stood at 16.5 µM; in assay [2], 9.9 µM; in assay [3] it was 22.3 µM.

In the case of `COc1cc(OC)c(OC)cc1/C=C/C(=O)c1c(O)cc(O)cc1OC`, the IC50 in assay [1] was determined as 18.7 µM; in assay [2] it was 37.8 µM; in assay [3], 34.2 µM.

Turning to `COc1cc(OC)c(C(=O)/C=C/c2ccc(C)cc2)c(OC)c1`, the IC50 worked out at 18.4 µM in [1], 17 µM in [2] and 15 µM in [3].

Take `COc1cc(/C=C/C(=O)c2c(OC)cc(OC)cc2OC)cc(OC)c1`: the IC50 in [1] is 9 µM; in assay [2] it was 9.2 µM; in assay [3] it was 10.1 µM.

Take `COc1cc(/C=C/C(=O)c2c(O)cc(O)cc2OC)cc(OC)c1`: the IC50 in assay [1] amounted to 17.6 µM; in [2], 13.3 µM; in [3] it was 34 µM.

For the compound `COc1cc(O)cc(O)c1C(=O)/C=C/c1ccc(O)c(O)c1`, the concentration for half-maximal inhibition (IC50) worked out at 28.7 µM in assay [1], 21.3 µM in assay [2] and 11.8 µM in assay [3].

Take `COc1ccc(/C=C/C(=O)c2c(OC)cc(O)c(CC=C(C)C)c2O)cc1`: the IC50 in assay [1] is 32.4 µM; in assay [2], greater than 50 µM; in assay [3] it was 38 µM.

(Values after ChEMBL document CHEMBL3414420, “Synthesis of xanthohumol analogues and discovery of potent thioredoxin reductase inhibitor as potential anticancer agent” (J Med Chem, 2015).)
